From ChEMBL document CHEMBL3112390, “Discovery and SAR of 5-aminooctahydrocyclopentapyrrole-3a-carboxamides as potent CCR2 antagonists” (Bioorg Med Chem Lett, 2014) come the findings set out here.

Data set [1] is described as follows: AUC in rat at 10 mg/kg, po. Also noted: dose 10 mg/kg, route oral. The conditions noted are these: plasma. The data set is classed as ADME, organism-based. The essentials:
(§1)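 Rat pharmacokinetics after a single oral dose of 10 mpk given in 0.5% methocel. Maximum plasma concentration and plasma exposure (AUC) were taken from the plasma concentration–time profile.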

Data set [2] deals with Voltage-gated inwardly rectifying potassium channel KCNH2 (Homo sapiens, UniProt Q12809). As to the kind of experiment: Binding affinity to human ERG.
Sequence of Voltage-gated inwardly rectifying potassium channel KCNH2 (Q12809 whole entry): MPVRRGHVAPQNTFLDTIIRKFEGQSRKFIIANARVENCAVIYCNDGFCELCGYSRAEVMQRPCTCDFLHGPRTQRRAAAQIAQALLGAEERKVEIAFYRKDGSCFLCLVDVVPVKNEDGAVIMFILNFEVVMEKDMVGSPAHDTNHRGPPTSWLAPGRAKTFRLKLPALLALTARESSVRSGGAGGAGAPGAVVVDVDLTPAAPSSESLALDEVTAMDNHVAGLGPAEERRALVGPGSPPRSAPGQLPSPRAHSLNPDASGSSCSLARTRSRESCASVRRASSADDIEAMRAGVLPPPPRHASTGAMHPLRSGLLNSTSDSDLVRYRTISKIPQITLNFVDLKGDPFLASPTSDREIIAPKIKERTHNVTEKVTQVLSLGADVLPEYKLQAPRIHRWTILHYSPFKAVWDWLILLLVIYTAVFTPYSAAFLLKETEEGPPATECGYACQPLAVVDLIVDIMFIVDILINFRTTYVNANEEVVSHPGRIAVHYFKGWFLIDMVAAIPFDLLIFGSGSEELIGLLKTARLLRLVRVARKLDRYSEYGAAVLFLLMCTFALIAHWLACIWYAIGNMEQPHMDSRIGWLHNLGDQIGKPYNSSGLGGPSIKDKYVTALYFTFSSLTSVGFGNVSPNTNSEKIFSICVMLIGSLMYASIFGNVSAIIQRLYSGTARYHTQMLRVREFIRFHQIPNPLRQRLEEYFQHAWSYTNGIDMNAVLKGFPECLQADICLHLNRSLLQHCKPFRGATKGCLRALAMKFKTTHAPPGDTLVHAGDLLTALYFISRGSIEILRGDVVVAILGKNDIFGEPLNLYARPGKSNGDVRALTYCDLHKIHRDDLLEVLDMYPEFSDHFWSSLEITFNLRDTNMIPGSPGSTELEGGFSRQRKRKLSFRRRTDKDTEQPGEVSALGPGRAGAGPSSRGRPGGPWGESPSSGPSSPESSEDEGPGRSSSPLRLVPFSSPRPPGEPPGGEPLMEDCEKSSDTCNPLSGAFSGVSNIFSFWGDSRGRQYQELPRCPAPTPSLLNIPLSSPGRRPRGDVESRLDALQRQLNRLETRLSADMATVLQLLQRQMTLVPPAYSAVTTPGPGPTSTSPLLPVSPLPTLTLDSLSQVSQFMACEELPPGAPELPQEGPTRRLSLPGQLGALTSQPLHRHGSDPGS
For data set [3], the target named is C-C chemokine receptor type 2 (Homo sapiens, UniProt P41597). As to the kind of experiment: Binding affinity to CCR2 receptor (unknown origin).
Sequence of C-C chemokine receptor type 2 (P41597 whole entry): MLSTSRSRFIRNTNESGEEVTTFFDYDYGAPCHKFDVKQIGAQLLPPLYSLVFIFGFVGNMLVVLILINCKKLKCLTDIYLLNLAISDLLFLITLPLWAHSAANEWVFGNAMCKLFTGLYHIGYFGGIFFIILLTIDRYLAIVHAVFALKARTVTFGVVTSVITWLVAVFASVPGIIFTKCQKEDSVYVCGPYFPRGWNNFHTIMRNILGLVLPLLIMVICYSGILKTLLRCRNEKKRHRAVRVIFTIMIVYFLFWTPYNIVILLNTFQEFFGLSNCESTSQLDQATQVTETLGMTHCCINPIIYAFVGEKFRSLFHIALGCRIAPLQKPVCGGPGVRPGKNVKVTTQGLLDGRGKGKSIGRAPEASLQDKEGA
The nature of data set [4]: Cmax in rat at 10 mg/kg, po. The data set is classed as ADME, organism-based. As to conditions: in vivo. The arrangement: dose 10 mg/kg, route oral. The essentials: as §1
Data set [5] addresses hERG (KCNH2) (Homo sapiens, UniProt Q12809). The data set is described as follows: Inhibition of human ERG at 3 uM by patchxpress assay.

Sequence of hERG (KCNH2) (Q12809 whole entry): as the sequence (Q12809 whole entry) above

For orientation: AUC means concentration integrated over time. As a reminder, the IC50 is the point on the concentration scale where inhibition reaches its midpoint. The Cmax is the peak of the concentration-time curve. In data set [1], `COC1COCCC1N[C@@H]1C[C@H]2CN(C(N)=O)C[C@@]2(C(=O)N2CCc3ncc(C(F)(F)F)cc3C2)C1` (mixture of isomers) gave an AUC of 74 ng·h/mL. Further, the IC50 in data set [2] was > 50000 nM; in data set [3], 64 nM. Further, in data set [4], the Cmax amounted to 70.6 ng/mL.

With `CNC(=O)N1C[C@@H]2C[C@@H](NC3CCOCC3OC)C[C@]2(C(=O)N2CCc3ncc(C(F)(F)F)cc3C2)C1` (mixture of isomers), the IC50 is > 50000 nM in data set [2] and 77 nM in data set [3].

`COC1COCCC1N[C@@H]1C[C@H]2CN(C(=O)NC(C)C)C[C@@]2(C(=O)N2CCc3ncc(C(F)(F)F)cc3C2)C1` (mixture of isomers): the concentration for half-maximal inhibition (IC50) was > 50000 nM in data set [2] and 410 nM in data set [3].

Take `COC1COCCC1N[C@@H]1C[C@H]2CN(C(=O)NCc3ccccc3)C[C@@]2(C(=O)N2CCc3ncc(C(F)(F)F)cc3C2)C1` (mixture of isomers): the IC50 was > 50000 nM in data set [2] and 57 nM in data set [3].

For `COC1COCCC1N[C@@H]1C[C@H]2CN(/C(N)=N\C#N)C[C@@]2(C(=O)N2CCc3ncc(C(F)(F)F)cc3C2)C1` (mixture of isomers), the IC50 was > 50000 nM in data set [2] and 37 nM in data set [3].

For the compound `COC(=O)N1C[C@@H]2C[C@@H](NC3CCOCC3OC)C[C@]2(C(=O)N2CCc3ncc(C(F)(F)F)cc3C2)C1` (mixture of isomers), the IC50 in data set [2] was > 50000 nM; in data set [3], 410 nM.

In the case of `COC1COCCC1N[C@@H]1C[C@H]2CN(C(=O)Oc3ccccc3)C[C@@]2(C(=O)N2CCc3ncc(C(F)(F)F)cc3C2)C1` (mixture of isomers), the figures for the IC50 in data set [2] and in data set [3] were > 50000 nM and 560 nM, respectively.

For `COC1COCCC1N[C@@H]1C[C@H]2CN(C(=O)OCc3ccccc3)C[C@@]2(C(=O)N2CCc3ncc(C(F)(F)F)cc3C2)C1` (mixture of isomers), the values for the IC50 in data set [2] and in data set [3] were > 50000 nM and 118 nM, respectively.

As for `COC1COCCC1N[C@@H]1C[C@H]2CN(C(=O)OCC(C)(C)C)C[C@@]2(C(=O)N2CCc3ncc(C(F)(F)F)cc3C2)C1` (mixture of isomers), the IC50 in data set [2] was > 50000 nM; in data set [3], 59 nM.

In the case of `COC1COCCC1N[C@@H]1C[C@H]2CN(C(=O)OCC(C)C)C[C@@]2(C(=O)N2CCc3ncc(C(F)(F)F)cc3C2)C1` (mixture of isomers), the IC50 in data set [2] is > 50000 nM; in data set [3], 35 nM.

`COCCOC(=O)N1C[C@@H]2C[C@@H](NC3CCOCC3OC)C[C@]2(C(=O)N2CCc3ncc(C(F)(F)F)cc3C2)C1` (mixture of isomers): the values for the IC50 in data set [2] and in data set [3] were > 50000 nM and 82 nM, respectively.

As for `COC1COCCC1N[C@@H]1C[C@H]2CN(C(=O)OCC3CCOCC3)C[C@@]2(C(=O)N2CCc3ncc(C(F)(F)F)cc3C2)C1` (mixture of isomers), the IC50 in data set [3] stood at 32 nM.

As usually defined, the inhibition is the relative decrease from the control value, in per cent. Low values mean a response near the control, high ones a response far below the control. Compound `COC1COCCC1N[C@@H]1C[C@H]2CN(C(=O)OCCC3CCOCC3)C[C@@]2(C(=O)N2CCc3ncc(C(F)(F)F)cc3C2)C1` (mixture of isomers) came in with an AUC in data set [1] of 427 ng·h/mL. In addition, the IC50 in data set [2] was > 50000 nM; in data set [3], 31 nM. The compound further displayed an inhibition at 3 µM in data set [5] of 7.3%. In data set [4], this compound returned a Cmax of 145 ng/mL.

On to `COC1COCCC1N[C@@H]1C[C@H]2CN(C(=O)OCCNC(C)=O)C[C@@]2(C(=O)N2CCc3ncc(C(F)(F)F)cc3C2)C1` (mixture of isomers), for which the values for the IC50 in data set [2] and in data set [3] were > 50000 nM and 45 nM, respectively.

Consider `COC1COCCC1N[C@@H]1C[C@H]2CN(C(=O)OCCN3CCCC3)C[C@@]2(C(=O)N2CCc3ncc(C(F)(F)F)cc3C2)C1` (mixture of isomers), for which the values for the IC50 in data set [2] and in data set [3] were > 50000 nM and 33 nM, respectively.

In the case of `COC1COCCC1N[C@@H]1C[C@H]2CN(C(=O)OCCN3CCOCC3)C[C@@]2(C(=O)N2CCc3ncc(C(F)(F)F)cc3C2)C1` (mixture of isomers), the IC50 in data set [2] is > 50000 nM; in data set [3] it was 41 nM.

As for `COC1COCCC1N[C@@H]1C[C@H]2CNC[C@@]2(C(=O)N2CCc3ncc(C(F)(F)F)cc3C2)C1` (mixture of isomers), the IC50 in data set [2] was > 50000 nM.

On to `COC1COCCC1N[C@@H]1C[C@H]2CN(C)C[C@@]2(C(=O)N2CCc3ncc(C(F)(F)F)cc3C2)C1` (mixture of isomers), for which, in data set [2], the IC50 is > 50000 nM.

For the compound `CCN1C[C@@H]2C[C@@H](NC3CCOCC3OC)C[C@]2(C(=O)N2CCc3ncc(C(F)(F)F)cc3C2)C1` (mixture of isomers), the IC50 in data set [2] is 42600 nM; in data set [3], 629 nM.

As to `COC1COCCC1N[C@@H]1C[C@H]2CN(C(C)C)C[C@@]2(C(=O)N2CCc3ncc(C(F)(F)F)cc3C2)C1` (mixture of isomers), the results for the IC50 in data set [2] and in data set [3] were > 50000 nM and 1210 nM, respectively.

Take `COC1COCCC1N[C@@H]1C[C@H]2CN(C3CC3)C[C@@]2(C(=O)N2CCc3ncc(C(F)(F)F)cc3C2)C1` (mixture of isomers): the IC50 in data set [3] is 180 nM.

In the case of `COC1COCCC1N[C@@H]1C[C@H]2CN(C3COC3)C[C@@]2(C(=O)N2CCc3ncc(C(F)(F)F)cc3C2)C1` (mixture of isomers), the concentration for half-maximal inhibition (IC50) was > 50000 nM in data set [2] and 126 nM in data set [3].

With `COC1COCCC1N[C@@H]1C[C@H]2CN(c3ccccc3)C[C@@]2(C(=O)N2CCc3ncc(C(F)(F)F)cc3C2)C1` (mixture of isomers), the results for the IC50 in data set [2] and in data set [3] were 22900 nM and 62 nM, respectively.

Turning to `COC1COCCC1N[C@@H]1C[C@H]2CN(c3nccs3)C[C@@]2(C(=O)N2CCc3ncc(C(F)(F)F)cc3C2)C1` (mixture of isomers), the IC50 is > 50000 nM in data set [2] and 152 nM in data set [3].

For the compound `COC1COCCC1N[C@@H]1C[C@H]2CN(C(C)=O)C[C@@]2(C(=O)N2CCc3ncc(C(F)(F)F)cc3C2)C1` (mixture of isomers), the IC50 in data set [2] was > 50000 nM; in data set [3], 395 nM.

Turning to `COC1COCCC1N[C@@H]1C[C@H]2CN(C(=O)/C=C/c3ccccc3)C[C@@]2(C(=O)N2CCc3ncc(C(F)(F)F)cc3C2)C1` (mixture of isomers), the IC50 in data set [2] is 24100 nM. That is a double-digit micromolar value.

For the compound `COC1COCCC1N[C@@H]1C[C@H]2CN(C(=O)/C=C/C(C)(C)C)C[C@@]2(C(=O)N2CCc3ncc(C(F)(F)F)cc3C2)C1` (mixture of isomers), the results for the IC50 in data set [2] and in data set [3] were > 50000 nM and 68 nM, respectively.

In the case of `COC1COCCC1N[C@@H]1C[C@H]2CN(C(=O)C#CC3CC3)C[C@@]2(C(=O)N2CCc3ncc(C(F)(F)F)cc3C2)C1` (mixture of isomers), the IC50 was determined as 49600 nM in data set [2] and 87 nM in data set [3].
